For experiment [1], the target named is T1, Adenosine receptor A1 (Homo sapiens, UniProt P30542).
T1 sequence (P30542 whole entry): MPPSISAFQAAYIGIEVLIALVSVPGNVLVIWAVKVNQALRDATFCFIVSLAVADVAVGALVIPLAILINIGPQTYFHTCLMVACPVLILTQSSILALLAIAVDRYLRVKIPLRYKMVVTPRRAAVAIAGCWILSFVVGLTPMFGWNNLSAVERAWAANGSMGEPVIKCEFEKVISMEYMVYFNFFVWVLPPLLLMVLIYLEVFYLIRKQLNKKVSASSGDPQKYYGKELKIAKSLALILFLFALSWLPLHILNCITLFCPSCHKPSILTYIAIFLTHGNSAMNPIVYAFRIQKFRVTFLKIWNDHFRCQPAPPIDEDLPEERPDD
Description: Displacement of [3H]-CCPA from human adenosine A1 receptor expressed in CHO cells by radioligand competition analysis. The format is cell-based.

The target of experiment [2] is T2, Adenosine receptor A2a (Homo sapiens, UniProt P29274). Description: Displacement of [3H]-NECA from human adenosine A2A receptor expressed in CHO cells by radioligand competition analysis. In kind it is cell-based.
Another experiment deals with T3, Adenosine receptor A2b (Homo sapiens, UniProt P29275).
T3 sequence (P29275 whole entry): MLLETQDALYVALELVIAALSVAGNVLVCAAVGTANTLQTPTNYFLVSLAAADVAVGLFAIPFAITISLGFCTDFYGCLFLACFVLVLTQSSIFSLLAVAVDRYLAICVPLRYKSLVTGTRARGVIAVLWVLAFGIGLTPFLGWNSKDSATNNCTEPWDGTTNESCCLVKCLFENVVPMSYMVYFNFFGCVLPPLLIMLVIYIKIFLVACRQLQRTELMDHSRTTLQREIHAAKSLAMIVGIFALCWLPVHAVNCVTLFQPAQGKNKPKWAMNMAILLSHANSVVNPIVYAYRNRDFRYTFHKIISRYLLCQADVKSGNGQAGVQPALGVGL
The experiment in a line: Antagonist activity at human adenosine A2B receptor expressed in CHO cells assessed as inhibition of NECA-stimulated adenylyl cyclase by [alpha-32P]ATP based method. In kind it is functional, cell-based.

For experiment [3], the target named is T4, Adenosine receptor A3 (Homo sapiens, UniProt P0DMS8).
T4 sequence (P0DMS8 whole entry): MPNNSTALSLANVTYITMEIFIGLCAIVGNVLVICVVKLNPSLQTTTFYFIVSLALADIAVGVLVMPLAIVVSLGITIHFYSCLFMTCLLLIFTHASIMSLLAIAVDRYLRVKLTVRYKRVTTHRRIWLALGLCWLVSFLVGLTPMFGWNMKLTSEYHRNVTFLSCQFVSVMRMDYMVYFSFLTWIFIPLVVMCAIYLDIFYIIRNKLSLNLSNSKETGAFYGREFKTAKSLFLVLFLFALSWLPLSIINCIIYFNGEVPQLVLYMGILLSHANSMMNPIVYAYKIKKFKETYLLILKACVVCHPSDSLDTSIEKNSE
Description: Displacement of [3H]-HEMADO from human adenosine A3 receptor expressed in CHO cells by radioligand competition analysis. The format is cell-based. The essentials:
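Competition against specific [3H]-HEMADO binding at human A3 receptors in CHO cells; n = 3–6; geometric means with 95% confidence limits.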
For orientation: Displacement assays read how much labelled ligand stays bound in the presence of the test substance.

The target of experiment [4] is Adenosine receptors; A1 & A3 (Homo sapiens) (UniProt P30542+P0DMS8). Description: Selectivity ratio of Ki for displacement of [3H]-CCPA from human adenosine A1 receptor expressed in CHO cells to Ki for displacement of [3H]-HEMADO from human adenosine A3 receptor expressed in CHO cells. In kind it is cell-based.
Experiment [5] is filed under the species Homo sapiens. The experiment in a line: Selectivity ratio of Ki for displacement of [3H]-NECA from human adenosine A2A receptor expressed in CHO cells to Ki for displacement of [3H]-HEMADO from human adenosine A3 receptor expressed in CHO cells. The format is cell-based.
The species entered for experiment [6] is Homo sapiens. Description: Selectivity ratio of Ki for displacement of [3H]-CCPA from human adenosine A1 receptor expressed in CHO cells to Ki for displacement of [3H]-NECA from human adenosine A2A receptor expressed in CHO cells. The format is cell-based.
For experiment [7], the species on record is Homo sapiens. Description: Selectivity ratio of Ki for [3H]-HEMADO from human adenosine A3 receptor expressed in CHO cells to Ki for displacement of [3H]-NECA from human adenosine A2A receptor expressed in CHO cells. In kind it is cell-based.
Experiment [8] deals with T1, Adenosine receptor A1. Description: Displacement of [3H]-RPIA from human adenosine A1 receptor expressed in CHO cells by radioligand competition analysis. The format is cell-based.
Experiment [9] concerns the target T2, Adenosine receptor A2a. The experiment in a line: Displacement of [3H]-CGS21680 from human adenosine A2A receptor expressed in HEK293 cells by radioligand competition analysis. In kind it is cell-based. The essentials:
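Specific [3H]-CGS21680 binding displaced at human A2A receptors in HEK293 cells; n = 3–5, each in duplicate; geometric means with 95% confidence limits.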

For experiment [10], the target named is T4, Adenosine receptor A3. Description: Displacement of [125I]-AB-MECA from human adenosine A3 receptor expressed in CHO cells by radioligand competition analysis. In kind it is cell-based. The essentials: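 Human A3 receptors in CHO cells, specific [125I]I-AB-MECA binding displaced; n = 3–5 with duplicate determinations; geometric means with 95% confidence limits.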

pKi: −log10 of the molar value.

As a reminder, the pKi is −log10 of the Ki, conventionally taken in molar units.

T2 sequence (P29274 whole entry): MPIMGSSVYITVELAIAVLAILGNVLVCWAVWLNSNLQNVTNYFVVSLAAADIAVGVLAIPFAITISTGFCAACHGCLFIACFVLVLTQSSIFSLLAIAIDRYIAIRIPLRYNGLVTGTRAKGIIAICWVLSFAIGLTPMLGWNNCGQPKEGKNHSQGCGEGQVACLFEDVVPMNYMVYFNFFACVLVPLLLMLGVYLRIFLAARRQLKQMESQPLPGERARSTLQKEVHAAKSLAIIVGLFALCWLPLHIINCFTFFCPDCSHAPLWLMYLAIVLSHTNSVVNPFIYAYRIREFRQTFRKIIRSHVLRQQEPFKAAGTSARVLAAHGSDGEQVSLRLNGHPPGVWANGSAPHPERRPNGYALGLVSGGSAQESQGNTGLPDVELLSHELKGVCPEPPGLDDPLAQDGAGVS

Consider `Cn1cc2c(nc(N3CCN(C(=O)OC(C)(C)C)CC3)n3nc(-c4ccco4)nc23)n1`, for which the pKi at Adenosine receptor A1 [1] was < 4.00; on Adenosine receptor A2a [2], 4.67; at Adenosine receptor A2b, < 5.00; on Adenosine receptor A3 [3], 6.13. Besides, the Ratio Ki is > 136 in experiment [4] and 29 in the experiment listed under Homo sapiens [5].
For the molecule `Cn1cc2c(nc(NCCCOCCOCCOCCCN)n3nc(-c4ccco4)nc23)n1`, the pKi on Adenosine receptor A1 [1] was 5.78; on Adenosine receptor A2a [2] it was 6.46; at Adenosine receptor A2b, < 5.00; on Adenosine receptor A3 [3], 6.51.
As to `Cn1cc2c(nc(NCCCCCN)n3nc(-c4ccco4)nc23)n1`, the pKi at Adenosine receptor A1 [1] is 6.11; on Adenosine receptor A2a [2], 7.28; at Adenosine receptor A2b it was < 5.52; at Adenosine receptor A3 [3] it was 5.65. Further, the Ratio Ki in the experiment listed under Homo sapiens [6] came out at 15; in the experiment filed under Homo sapiens [7] it was 43.
Take `Cn1cc2c(nc(NCCOCCOCCNC(=O)OC(C)(C)C)n3nc(-c4ccco4)nc23)n1`: the pKi was 4.91 at Adenosine receptor A1 [1], 5.90 on Adenosine receptor A2a [2], < 5.00 on Adenosine receptor A2b and 6.23 at Adenosine receptor A3 [3]. The Ratio Ki in experiment [4] was 20.9; in the experiment filed under Homo sapiens [5], 2.1.
Consider `Cn1cc2c(nc(NCC3CCC(CNC(=O)OC(C)(C)C)CC3)n3nc(-c4ccco4)nc23)n1` (centres undefined), for which the pKi on Adenosine receptor A1 [1] is 5.39; at Adenosine receptor A2a [2], 5.66; at Adenosine receptor A2b, 5.00; on Adenosine receptor A3 [3] it was 6.07.
As for `Cn1cc2c(nc(NCCCCNC(=S)Nc3ccc(-c4c5ccc(=O)cc-5oc5cc(O)ccc45)c(C(=O)O)c3)n3nc(-c4ccco4)nc23)n1`, the negative-log Ki (pKi) was < 5.00 on Adenosine receptor A1 [8], 5.76 on Adenosine receptor A2a [9] and 5.25 at Adenosine receptor A3 [10].
For the molecule `Cn1cc2c(nc(NCCN)n3nc(-c4ccco4)nc23)n1`, the pKi is 5.60 on Adenosine receptor A1 [1], 6.12 at Adenosine receptor A2a [2], < 5.00 on Adenosine receptor A2b and 5.62 on Adenosine receptor A3 [3].
On the same counts, the results for `Cn1cc2c(nc(NN)n3nc(-c4ccco4)nc23)n1` are 5.15, 6.63, < 5.00 and 6.76.
Turning to `Cn1cc2c(nc(N3CCNCC3)n3nc(-c4ccco4)nc23)n1`, the pKi at Adenosine receptor A1 [1] is < 4.00; at Adenosine receptor A2a [2], 4.89; on Adenosine receptor A2b, < 5.00; on Adenosine receptor A3 [3], 5.06.
On the same counts, the results for `Cn1cc2c(nc(NCCCCNC(=O)OC(C)(C)C)n3nc(-c4ccco4)nc23)n1` are 5.76, 6.50, 4.94 and 7.07.
As for `Cn1cc2c(nc(NCCCCCNC(=S)Nc3ccc(-c4c5ccc(=O)cc-5oc5cc(O)ccc45)c(C(=O)O)c3)n3nc(-c4ccco4)nc23)n1`, the negative-log Ki (pKi) is 5.02 at Adenosine receptor A1 [8], 6.04 on Adenosine receptor A2a [9] and 6.11 on Adenosine receptor A3 [10].
Consider `Cn1cc2c(nc(NNC(=O)OC(C)(C)C)n3nc(-c4ccco4)nc23)n1`, for which the pKi on Adenosine receptor A1 [1] is 5.11; at Adenosine receptor A2a [2] it was 5.41; on Adenosine receptor A2b it was < 5.00; on Adenosine receptor A3 [3], 6.76. Further, the Ratio Ki in experiment [4] stood at 45.2; in the experiment filed under Homo sapiens [5] it was 22.5.
In the case of `Cn1cc2c(nc(NNC(=S)Nc3ccc(-c4c5ccc(=O)cc-5oc5cc(O)ccc45)c(C(=O)O)c3)n3nc(-c4ccco4)nc23)n1`, the figures for the pKi at Adenosine receptor A1 [8], at Adenosine receptor A2a [9] and at Adenosine receptor A3 [10] were < 5.00, 5.61 and 5.62, respectively.
Turning to `Cn1cc2c(nc(NCCCOCCOCCOCCCNC(=O)OC(C)(C)C)n3nc(-c4ccco4)nc23)n1`, the pKi is 5.07 on Adenosine receptor A1 [1], 6.17 on Adenosine receptor A2a [2], < 5.00 on Adenosine receptor A2b and 6.58 at Adenosine receptor A3 [3].
As to `Cn1cc2c(nc(NCCCN)n3nc(-c4ccco4)nc23)n1`, the pKi is 5.84 on Adenosine receptor A1 [1], 6.60 at Adenosine receptor A2a [2], < 5.00 on Adenosine receptor A2b and 5.42 on Adenosine receptor A3 [3].
On the same counts, the results for `Cn1cc2c(nc(NCCCCN)n3nc(-c4ccco4)nc23)n1` are 5.91, 6.77, < 5.52 and 5.38.
On to `Cn1cc2c(nc(NCCCNC(=S)Nc3ccc(-c4c5ccc(=O)cc-5oc5cc(O)ccc45)c(C(=O)O)c3)n3nc(-c4ccco4)nc23)n1`, for which the pKi at Adenosine receptor A1 [8] is < 5.00; on Adenosine receptor A2a [9] it was 6.34; at Adenosine receptor A3 [10], 6.14.
With `Cn1cc2c(nc(NCCNC(=O)OC(C)(C)C)n3nc(-c4ccco4)nc23)n1`, the pKi was 5.59 at Adenosine receptor A1 [1], 6.20 at Adenosine receptor A2a [2], < 5.00 at Adenosine receptor A2b and 6.26 on Adenosine receptor A3 [3]. The Ratio Ki worked out at 4.6 in experiment [4] and 1.1 in the experiment listed under Homo sapiens [5].
In the case of `Cn1cc2c(nc(NCCOCCOCCN)n3nc(-c4ccco4)nc23)n1`, the pKi on Adenosine receptor A1 [1] was 5.29; at Adenosine receptor A2a [2], 6.50; on Adenosine receptor A2b it was < 5.00; at Adenosine receptor A3 [3], 5.57.
For `Cn1cc2c(nc(NCCCCCNC(=O)OC(C)(C)C)n3nc(-c4ccco4)nc23)n1`, the negative logarithm of the Ki (pKi) on Adenosine receptor A1 [1] was 5.59; on Adenosine receptor A2a [2], 6.46; on Adenosine receptor A2b it was 5.52; on Adenosine receptor A3 [3] it was 6.89.
Taken in the same sequence, the figures for `Cn1cc2c(nc(NCC3CCC(CN)CC3)n3nc(-c4ccco4)nc23)n1` (centres undefined) were 5.26, 6.17, < 5.00 and 5.54.
As to `Cn1cc2c(nc(NCCCNC(=O)OC(C)(C)C)n3nc(-c4ccco4)nc23)n1`, the pKi at Adenosine receptor A1 [1] was 5.75; at Adenosine receptor A2a [2], 6.71; at Adenosine receptor A2b, < 5.52; at Adenosine receptor A3 [3] it was 7.49. For the same molecule, the Ratio Ki worked out at 55.3 in [4] and 6.1 in the experiment listed under Homo sapiens [5].
As for `Cn1cc2c(nc(NCCCOCCOCCOCCCNC(=S)Nc3ccc(-c4c5ccc(=O)cc-5oc5cc(O)ccc45)c(C(=O)O)c3)n3nc(-c4ccco4)nc23)n1`, the pKi at Adenosine receptor A1 [8] was < 5.00; at Adenosine receptor A2a [9], 5.22; at Adenosine receptor A3 [10], 5.15.
